Test results as given in ChEMBL document CHEMBL4477168, “Hydrolyzable Tannins of Tamaricaceous Plants. 7.1 Structures and Cytotoxic Properties of Oligomeric Ellagitannins from Leaves of Tamarix nilotica and Cultured Tissues of Tamarix tetrandra” (J Nat Prod, 2016).

Columns and labels:
HSC-2 = test: Cytotoxic activity against human HSC2 cells assessed as reduction in cell viability incubated for 48 hrs by MTT assay; assay type: functional; settings: HSC-2, 48 h
How it was run: (§1)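 OSCC lines HSC-2, HSC-3, HSC-4 grown in DMEM + 10% heat-inactivated FBS, 37 °C, humidified 5% CO2. Seeded 5 × 10^3 cells/well; after 48 h medium swapped for compound-containing medium (20 mM DMSO stock; top 100 μM, 2-fold serial dilution, three replicate wells). Further 48 h, viable cells by MTT; CC50 read from dose−response curve; at least three independent experiments averaged.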

HSC-3 = test: Cytotoxic activity against human HSC3 cells assessed as reduction in cell viability incubated for 48 hrs by MTT assay; assay type: functional; settings: HSC-3, 48 h; how it was run: as §1
HSC-4 = test: Cytotoxic activity against human HSC4 cells assessed as reduction in cell viability incubated for 48 hrs by MTT assay; assay type: functional; settings: HSC-4, 48 h; how it was run: as §1
HL-60 = test: Cytotoxic activity against human HL60 cells assessed as reduction in cell viability incubated for 48 hrs by trypan blue staining based hemocytometry; assay type: functional; settings: HL-60, 48 h
How it was run: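 HL-60 cultured in RPMI1640 + 10% heat-inactivated FBS at 37 °C; plated at 3.0 × 10^4 cells/0.1 mL with various compound concentrations (DMSO stock 20 mM). After 48 h, viable cells counted by trypan blue exclusion on a hemocytometer under light microscope; CC50 from dose−response curve, mean of at least three independent experiments.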

[1] = Cytotoxic activity against human HGF cells assessed as reduction in cell viability incubated for 48 hrs by MTT assay; assay type: cell-based
How it was run: (§2)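 Normal oral cells (gingival fibroblasts, pulp cells, periodontal ligament fibroblasts) from a premolar of a child, used at 8−15 population doublings; DMEM + 10% heat-inactivated FBS, 37 °C, 5% CO2. Seeded 5 × 10^3 cells/well, medium replaced after 48 h with compound (DMSO stock 20 mM; 2-fold dilutions from 100 μM, triplicate wells); 48 h more, MTT viability; CC50 from dose−response curve; mean of ≥3 independent experiments.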

[2] = Cytotoxic activity against human HPC cells assessed as reduction in cell viability incubated for 48 hrs by MTT assay; assay type: cell-based; how it was run: as §2
[3] = Cytotoxic activity against human HPLF cells assessed as reduction in cell viability incubated for 48 hrs by MTT assay; assay type: cell-based; how it was run: as §2

Row | SMILES | CC50 (HSC-2) | CC50 (HSC-3) | CC50 (HSC-4) | CC50 (HL-60) | CC50 at 48 h [1] | CC50 at 48 h [2] | CC50 at 48 h [3]
1 | O=C(O[C@H]1[C@@H]2OC(=O)c3cc(O)c(O)c(O)c3-c3c(cc(O)c(O)c3O)C(=O)OC[C@H]2OC(O)[C@@H]1OC(=O)c1cc(O)c(O)c(O)c1)c1cc(O)c(O)c(O)c1 (some centres undefined) | 14.6 µM | 19.5 µM | 45.7 µM | 46.7 µM | > 100 µM | 64 µM | > 100 µM
2 | O=C(O[C@@H]1O[C@@H]2COC(=O)c3cc(O)c(O)c(O)c3-c3c(cc(O)c(O)c3O)C(=O)O[C@H]2[C@H](OC(=O)c2cc(O)c(O)c(O)c2)[C@H]1OC(=O)c1cc(O)c(O)c(O)c1)c1cc(O)c(O)c(Oc2c(C(=O)O[C@H]3[C@H](OC(=O)c4cc(O)c(O)c(Oc5c(C(=O)O[C@H]6C(O)O[C@@H]7COC(=O)c8cc(O)c(O)c(O)c8-c8c(cc(O)c(O)c8O)C(=O)O[C@H]7[C@@H]6OC(=O)c6cc(O)c(O)c(O)c6)cc(O)c(O)c5O)c4)O[C@@H]4COC(=O)c5cc(O)c(O)c(O)c5-c5c(cc(O)c(O)c5O)C(=O)O[C@H]4[C@@H]3OC(=O)c3cc(O)c(O)c(O)c3)cc(O)c(O)c2O)c1 (some centres undefined) | 23.2 µM | 21.2 µM | 33.9 µM | 6.48 µM | 88 µM | 86 µM | 88.3 µM
3 | O=C(O[C@H]1[C@@H]2OC(=O)c3cc(O)c(O)c(O)c3-c3c(cc(O)c(O)c3O)C(=O)OC[C@H]2OC(O)[C@@H]1O)c1cc(O)c(O)c(O)c1 (some centres undefined) | 5.82 µM | 23.3 µM | 34.4 µM | 30.5 µM | > 100 µM | > 100 µM | > 100 µM
4 | O=C(O[C@@H]1O[C@@H]2COC(=O)c3cc(O)c(O)c(O)c3-c3c(cc(O)c(O)c3O)C(=O)O[C@H]2[C@H](OC(=O)c2cc(O)c(O)c(O)c2)[C@H]1OC(=O)c1cc(O)c(O)c(O)c1)c1cc(O)c(Oc2c(C(=O)O[C@H]3[C@H](OC(=O)c4cc(O)c(O)c(O)c4)O[C@@H]4COC(=O)c5cc(O)c(O)c(O)c5-c5c(cc(O)c(O)c5O)C(=O)O[C@H]4[C@@H]3OC(=O)c3cc(O)c(O)c(O)c3)cc(O)c(O)c2O)c(O)c1 | 16.3 µM | 29.4 µM | 27.7 µM | 29.7 µM | 95.3 µM | 89 µM | > 100 µM
5 | O=C(O[C@@H]1O[C@@H]2COC(=O)c3cc(O)c(O)c(O)c3-c3c(cc(O)c(O)c3O)C(=O)O[C@H]2[C@H](OC(=O)c2cc(O)c(O)c(O)c2)[C@H]1OC(=O)c1cc(O)c(O)c(O)c1Oc1cc(C(=O)O[C@@H]2O[C@@H]3COC(=O)c4cc(O)c(O)c(O)c4-c4c(cc(O)c(O)c4O)C(=O)O[C@H]3[C@H](OC(=O)c3cc(O)c(O)c(O)c3)[C@H]2OC(=O)c2cc(O)c(O)c(O)c2Oc2cc3c(c(O)c2O)Oc2cc(cc(O)c2O)C(=O)O[C@@H]2O[C@@H]4COC(=O)c5cc(O)c(O)c(O)c5-c5c(cc(O)c(O)c5O)C(=O)O[C@H]4[C@H](OC(=O)c4cc(O)c(O)c(O)c4)[C@H]2OC3=O)cc(O)c1O)c1cc(O)c(O)c(O)c1 | 18.8 µM | 25.5 µM | 34.3 µM | 16.4 µM | 87.7 µM | 85 µM | 98.6 µM
6 | O=C(O[C@@H]1O[C@@H]2COC(=O)c3cc(O)c(O)c(O)c3-c3c(cc(O)c(O)c3O)C(=O)O[C@H]2[C@H](OC(=O)c2cc(O)c(O)c(O)c2)[C@H]1OC(=O)c1cc(O)c(O)c(O)c1)c1cc(O)c(O)c(Oc2c(C(=O)O[C@@H]3[C@@H](OC(=O)c4cc(O)c(O)c(O)c4)[C@@H]4OC(=O)c5cc(O)c(O)c(O)c5-c5c(cc(O)c(O)c5O)C(=O)OC[C@H]4O[C@H]3O)cc(O)c(O)c2O)c1 | 17.7 µM | 32.6 µM | 37.9 µM | 19.5 µM | 92 µM | 86.6 µM | > 100 µM
7 | O=C(O[C@@H]1O[C@@H]2COC(=O)c3cc(O)c(O)c(O)c3-c3c(cc(O)c(O)c3O)C(=O)O[C@H]2[C@H](OC(=O)c2cc(O)c(O)c(O)c2)[C@H]1O)c1cc(O)c(O)c(O)c1 | 14.1 µM | 28 µM | 38 µM | 39.9 µM | > 100 µM | > 100 µM | > 100 µM
